Consider two compounds from PMC4504105 (Journal of Cancer, 2015).

The subject of one data set is PC-3M cell xenograft. The data set is described as follows: PC-3M xenograft tumor model. The format is in vivo, Balb/c male nude mice. As to conditions: intraperitoneal, twice weekly, day 37. A digest of the protocol: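 Male Balb/c nude mice, 4-5 weeks, SPF. 3×10^6 PC-3M cells in PBS injected s.c. into the right flank. At about 0.2 cm3, randomised to 5 groups of 7: saline, reference inhibitor 1.25 mg/kg, test compound 1.25, 2.25 or 3.25 mg/kg. Dosed i.p. twice weekly, 11 times over 36 days. Volume = a×b²/2, measured before each dose; final measurement on day 37.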

For data set [1], the system named is 26S proteasomes from PC-3M cells, trypsin-like (T-L) activity. The data set is described as follows: 26S proteasome activity assay, T-L. In kind it is biochemical. The note with it: 1h; for IC50: read-out: IC50 for T-L, 26S proteasomes, 37°C.
For data set [2], the system named is 26S proteasomes from PC-3M cells, chymotrypsin-like (CT-L) activity. The data set is described as follows: 26S proteasome activity assay, CT-L. In kind it is biochemical. The note with it: 1h; for IC50: read-out: IC50 for CT-L, 26S proteasomes, 37°C.
In another data set the test system is HL-60 cells. The experiment in a line: Cancer cell proliferation. The format is cell-based. As to conditions: read-out: IC50, proliferation, 48 h. A digest of the protocol: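 HL-60 in RPMI 1640 with 10% FBS and penicillin/streptomycin at 37°C, 5% CO2. Seeded in 96-well format and exposed 48 h to a range of test compound concentrations, with a reference proteasome inhibitor run alongside. Survival by MTT. IC50 reported as mean ± SD over three independent experiments.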

The subject of data set [3] is PC-3M cells. The data set is described as follows: Cell cycle assay. The format is cell-based. As to conditions: 48 h.
Data set [4] has as its target T1, 26S proteasomes from PC-3M cells, post-glutamyl peptide hydrolase (PGPH) activity (Homo sapiens, UniProt P28072).
T1 sequence (P28072 35-239): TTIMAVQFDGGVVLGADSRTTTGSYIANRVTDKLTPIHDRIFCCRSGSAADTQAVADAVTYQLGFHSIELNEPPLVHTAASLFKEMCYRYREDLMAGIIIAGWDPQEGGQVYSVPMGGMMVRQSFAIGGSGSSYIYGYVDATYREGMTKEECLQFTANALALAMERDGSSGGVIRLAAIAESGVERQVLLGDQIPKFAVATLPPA
The data set is described as follows: 26S proteasome activity assay, PGPH. In kind it is biochemical. As to conditions: 1h.

The next data set relates to Bel-7740 cells. The data set is described as follows: Cancer cell proliferation. The format is cell-based. The note with it: read-out: IC50, proliferation, 48 h. In outline:
(§1)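 PC-3M, […] or Bcap37 cells kept in RPMI 1640 with 10% FBS and 1% penicillin/streptomycin, 37°C, 5% CO2. In 96-well plates, treated 48 h with graded concentrations of test compound or of a reference proteasome inhibitor in parallel. Survival by sulforhodamine B staining. IC50 given as mean ± SD, three independent experiments.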

Another data set in a line: Viscera. The format is in vivo, Balb/c male nude mice. As to conditions: all three doses (1.25, 2.25, 3.25 mg/kg), P>0.05. A digest of the protocol: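 Organ index from the PC-3M xenograft mice (male Balb/c nude; saline, reference inhibitor or test compound at 1.25, 2.25, 3.25 mg/kg i.p. twice weekly, 11 doses over 36 days). On day 37, body weight recorded, then mice killed; heart, liver, lung, brain, kidney and spleen excised and weighed. Group means ± SD compared with control by Student's t-test.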

For data set [5], the system named is cell cycle proteins in PC-3M cell xenograft tumors. The experiment in a line: Western blot analysis, xenograft tumor tissue. In kind it is in vivo, Balb/c male nude mice. As to conditions: p<0.05. A digest of the protocol: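 Western blot on PC-3M xenograft tumours from mice dosed i.p. twice weekly. Tissue ground and lysed, whole protein on 10% SDS-PAGE, blotted to nitrocellulose, blocked with 5% milk. Primary antibodies against cyclin B1, p21, p27, wee 1 and others overnight at 4°C, then anti-mouse/anti-rabbit secondaries. ECL imaging; Student's t-test against control.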

The subject of data set [6] is proteasome β catalytic sites in PC-3M cells. The data set is described as follows: Proteasome activity profiling in intact cells. In kind it is cell-based. As to conditions: 12.5-400 nM, 3 h. In outline:
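PC-3M cells treated 3 h with test compound (12.5-400 nM), washed and harvested; proteasomes extracted as for the activity assay. Lysates labelled with Me4BodipyFL-Ahx3Leu3VS (5 μM) for 1 h at 37°C, boiled in sample buffer. 20 μg protein per lane on 12.5% SDS-PAGE, in-gel fluorescence scan. Band integrated optical density quantified; three independent experiments.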

A further data set concerns Bcap37 cells. The data set is described as follows: Cancer cell proliferation. As to conditions: read-out: IC50, proliferation, 48 h. In kind it is cell-based. In outline:
as §1

The test system of data set [7] is ubiquitinated and cell cycle proteins in PC-3M cells. The experiment in a line: Western blot analysis, PC-3M cells. The format is cell-based. In outline:
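PC-3M cells exposed 48 h to a series of test compound concentrations (12.5-100 nM for cell-cycle proteins), then lysed. 10% SDS-PAGE, nitrocellulose, 5% milk block. Primary antibodies (ubiquitin, wee 1, cyclin B1, p27, p21, GAPDH) overnight at 4°C; anti-mouse/anti-rabbit secondaries; ECL detection. Three independent experiments; Student's t-test against control.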
For orientation: Immunoblotting shows a protein as a band on a membrane.

The test system of data set [8] is PC-3M cells. The experiment in a line: Cancer cell proliferation. In kind it is cell-based. A digest of the protocol:
as §1

For `CC(C)C[C@H](NC(=O)[C@H](Cc1ccccc1)NC(=O)c1cnccn1)B(O)O` [PS341, reference compound], the “Tumor growth inhibition (final tumor volume)” value in the data set with PC-3M cell xenograft (1.25 mg/kg) turned out to be 49.6%. The values for the IC50 in [1] and in data set [2] were 5350 ± 57 nM and 71 ± 1 nM, respectively.
In the case of `CC(C)C[C@H](NC(=O)[C@H](Cc1ccc2ccccc2c1)NC(=O)[C@H](CC(C)C)NC(=O)c1cnccn1)B(O)O` [YSY01A, N-(2-Pyrazinecarbonyl)-L-leucine-L-(2-naphthyl)-alanine-L-leucine boronic acid], the IC50 in the data set on HL-60 cells was found to be 170 ± 9.9 nM; in data set [4] (read-out: IC50 for PGPH, 26S proteasomes, 37°C) it was 714 ± 44 nM; with Bel-7740 cells, 286 ± 13.2 nM; in data set [1] it was 1240 ± 77 nM; in data set [2] it was 123 ± 18 nM; with Bcap37 cells, 879 ± 18.2 nM. In addition, in the data set on PC-3M cells [8] (read-out: IC50, proliferation, 48 h), the IC50 is 150 ± 9 nM. Further, the “Increase of cells in the G2/M phase” value with PC-3M cells [3] (50 nM) stood at 14%; in the data set with PC-3M cells [3] (100 nM) it was 44%. Besides, the results for the “Tumor growth inhibition (final tumor volume)” value in the data set on PC-3M cell xenograft (1.25 mg/kg), in the data set on PC-3M cell xenograft (2.25 mg/kg) and in the data set with PC-3M cell xenograft (3.25 mg/kg) were 45.7%, 52.8% and 60.1%, respectively. In data set [4] (various YSY01A concentrations), the PGPH activity inhibited was 12-48%. In addition, the “Impact on viscera index (body, heart, liver, brain, kidney, spleen and lung)” value in the data set “Viscera” is “slightly impacted”. The “Protein (cyclinB1, p21, p27, P-cdc2 (tyr15), wee 1) expression from tumor tissue” value in data set [5] is given as “enhanced”. Moreover, in [1] (various YSY01A concentrations), the T-L activity inhibited was 12-43%. Moreover, in data set [6], the “β5i, β2, β2i, β1 and β1i/β5 fluorgenic bands” value is listed as “decreased”. For the same compound, in [2] (various YSY01A concentrations), the CT-L activity inhibited is on record as 34-86%. For the same compound, in [7] (12.5-100 nM, 48 h, p<0.05 versus control), the “Protein (cyclinB1, p21, p27, P-cdc2 (tyr15), wee 1) expression” value was “increased”. The “Concentration causing ubiquitinated protein accumulation” value in [7] (48h) turned out to be 25 nM. Also, the “Inhibition efficacy relative to PS341” value with PC-3M cells [8] (48h) is given as “three times highter”.
